Laboratory results as given in ChEMBL document CHEMBL4364265, “Oridonin derivatives as potential anticancer drug candidates triggering apoptosis through mitochondrial pathway in the liver cancer cells” (Eur J Med Chem, 2019).
Active and inactive are the calls of the source. The rule behind the calls is not given here.

Tests used:
HepG2 [1] = assay: Antiproliferative activity against human HepG2 cells incubated for 72 hrs by CCK8 cells; type: functional, cell-based; conditions: HepG2, 72 h
Outline: (§1)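 CCK-8 proliferation assay. 10,000 cells per well were preincubated 24 h at 37 °C with 5% CO2, then given compound dissolved in DMSO and incubated 72 h. CCK-8 was added for 4 h and absorbance read at 450 nm. IC50 was taken from dose-response curves as mean ± SEM of at least three independent experiments, with paclitaxel as positive control. HepG2 and L-O2 were grown in DMEM/10% FBS; A549 and RPMI-8226 in RPMI 1640/10% FBS.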

RPMI-8226 = assay: Antiproliferative activity against human RPMI8226 cells incubated for 72 hrs by CCK8 cells; type: functional, cell-based; conditions: RPMI-8226, 72 h; outline: as §1
A549 = assay: Antiproliferative activity against human A549 cells incubated for 72 hrs by CCK8 cells; type: functional, cell-based; conditions: A549, 72 h; outline: as §1
HepG2 [2] = assay: Inhibition of colony formation in human HepG2 cells at 0.1 to 1 uM incubated for 10 days by crystal violet staining based microscopic method; type: functional, cell-based
Outline: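 Five hundred cells plated per 30 mm dish and left 12 h. Medium with compound was added (0, 0.1, 0.5, 1 µM) or DMSO as negative control, and cells grew 10 days. Colonies were fixed in methanol 15 min, stained with 0.1% crystal violet 15 min, photographed and counted. Colony size was checked by microscope. Relative colony number is mean ± SD of ≥3 independent experiments.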

L02 = assay: Cytotoxicity against human LO2 cells incubated for 72 hrs by CCK8 cells; type: cell-based; conditions: L02, 72 h; outline: as §1
[3] = Selectivity index, ratio of IC50 for human LO2 cells to IC50 for human PLC/PRF/5 cells
Outline: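 L-O2 and PLC/PRF/5 cells were grown in DMEM with 10% FBS at 37 °C and 5% CO₂. For CCK-8 proliferation, 10,000 cells per well were pre-incubated 24 h, then exposed to compound in DMSO for 72 h. CCK-8 was added for 4 h and A450 read. IC50 came from dose–response curves; SI is IC50(L-O2)/IC50(PLC/PRF/5).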

PLC-PRF-5 [4] = assay: Antitumour activity against human PLC/PRF/5 cells xenografted in nude mouse assessed as reduction in tumour weight at 10 mg/kg, iv administrated once every 3 days for 4 weeks relative to control; type: functional
Outline: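 PLC/PRF/5 xenograft. 2 × 10^7 cells in 0.2 mL saline were injected s.c. into the right forelimb of nude mice. At about 120 mm3, mice were randomized into 3 groups of 6 and dosed i.v. at 10 mg/kg once every three days for 4 weeks. Vehicle was 10% N-methylpyrrolidone/12% Tween-80/78% saline. Volume (a×b²/2) and body weight were recorded daily, and tumors were excised and weighed at the end.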

PLC-PRF-5 [5] = assay: Antiproliferative activity against human PLC/PRF/5 cells incubated for 72 hrs by CCK8 cells; type: functional, cell-based; conditions: PLC-PRF-5, 72 h
PLC-PRF-5 [6] = assay: Inhibition of colony formation in human PLC/PRF/5 cells assessed as decrease in colony size at 0.1 to 1 uM incubated for 10 days by crystal violet staining based microscopic method
PLC-PRF-5 [7] = assay: Antiproliferative activity against human PLC/PRF/5 cells incubated for 72 hrs in presence of oridonin by CCK8 cells; type: functional, cell-based; conditions: PLC-PRF-5, 72 h
HepG2 [8] = assay: Antiproliferative activity against human HepG2 cells incubated for 72 hrs in presence of oridonin by CCK8 cells; type: functional, cell-based; conditions: HepG2, 72 h

IC50 (HepG2 [1]) [µM]	IC50 (RPMI-8226) [µM]	IC50 (A549) [µM]	Structure (SMILES)	also measured
3.1	14.3	14.7	C=C1C(=O)[C@]23[C@H](OC(=O)c4ccc(F)cc4)[C@H]1CC[C@H]2[C@@]12CO[C@]3(O)[C@@H](O)[C@@H]1C(C)(C)CC[C@@H]2O	–
26	12.2	10.7	C=C1C(=O)[C@]23[C@H](OC(=O)c4cc(F)ccc4F)[C@H]1CC[C@H]2[C@@]12CO[C@]3(O)[C@@H](O)[C@@H]1C(C)(C)CC[C@@H]2O	–
3.76	19	17.2	C=C1C(=O)[C@]23[C@H](OC(=O)c4ccc(F)c(NC(=O)Cc5ccc(OC)c(OC)c5)c4)[C@H]1CC[C@H]2[C@@]12CO[C@]3(O)[C@@H](O)[C@@H]1C(C)(C)CC[C@@H]2O	–
8.99	9.42	14	C=C1C(=O)[C@]23[C@H](OC(=O)CCc4ccc(OC)cc4)[C@H]1CC[C@H]2[C@@]12CO[C@]3(O)[C@@H](O)[C@@H]1C(C)(C)CC[C@@H]2O	–
8.2	6.71	11	C=C1C(=O)[C@]23[C@H](OC(=O)c4ccc(F)c(NC(=O)c5ccc(OC)c(OCc6ccccc6)c5)c4)[C@H]1CC[C@H]2[C@@]12CO[C@]3(O)[C@@H](O)[C@@H]1C(C)(C)CC[C@@H]2O	–
9.76	8.65	11.5	C=C1C(=O)[C@]23[C@H](OC(=O)c4ccc(OC)c(OCCBr)c4)[C@H]1CC[C@H]2[C@@]12CO[C@]3(O)[C@@H](O)[C@@H]1C(C)(C)CC[C@@H]2O	–
44.6	16.6	22.6	C=C1C(=O)[C@]23[C@H](OC(=O)[C@@H]4OC(c5ccc(OC)cc5)N(C(=O)OC(C)(C)C)[C@H]4c4ccccc4)[C@H]1CC[C@H]2[C@@]12CO[C@]3(O)[C@@H](O)[C@@H]1C(C)(C)CC[C@@H]2O (some centres not stated)	–
9.63	10.1	22.8	C=C1C(=O)[C@]23[C@H](OC(=O)CCc4ccc(OC)c(OC)c4)[C@H]1CC[C@H]2[C@@]12CO[C@]3(O)[C@@H](O)[C@@H]1C(C)(C)CC[C@@H]2O	–
8.12	9.25	30.4	C=C1C(=O)[C@]23[C@H](O)[C@H]1CC[C@H]2[C@@]12CO[C@]3(O)[C@@H](O)[C@@H]1C(C)(C)CC[C@@H]2O [ORIDONIN]	inhibition (HepG2 [2]): Active; IC50 (L02): 17.5 µM; Ratio IC50 [3]: 2.4; Activity (PLC-PRF-5 [4]): inactive; IC50 (PLC-PRF-5 [5]): 7.41 µM; inhibition (PLC-PRF-5 [6]): Active
12.6	12.4	11	C=C1C(=O)[C@]23[C@H](OC(=O)CCc4cc(OC)c(OC)c(OC)c4)[C@H]1CC[C@H]2[C@@]12CO[C@]3(O)[C@@H](O)[C@@H]1C(C)(C)CC[C@@H]2O	–
5.67	11	10.9	C=C1C(=O)[C@]23[C@H](O)[C@H]1CC[C@H]2[C@@]12CO[C@@]3(O)[C@@H](O)[C@@H]1C(C)(C)CC[C@@H]2OC(C)=O	–
36.6	35.2	17.4	C=C1C(=O)[C@]23[C@H](OC(=O)c4ccc(C#N)cc4)[C@H]1CC[C@H]2[C@@]12CO[C@]3(O)[C@@H](O)[C@@H]1C(C)(C)CC[C@@H]2O	–
2.07	–	–	C=C1C(=O)[C@@]23C(=O)[C@H]4OC[C@]5([C@@H](OC(C)=O)CCC(C)(C)[C@@H]45)[C@@H]2CC[C@@H]1[C@H]3O	–
27.5	15.8	31.1	C=C1C(=O)[C@]23[C@H](OC(=O)c4cccnc4Cl)[C@H]1CC[C@H]2[C@@]12CO[C@]3(O)[C@@H](O)[C@@H]1C(C)(C)CC[C@@H]2O	–
15.4	14.7	12.4	C=C1C(=O)[C@]23[C@H](OC(=O)c4ccc(F)c(F)c4F)[C@H]1CC[C@H]2[C@@]12CO[C@]3(O)[C@@H](O)[C@@H]1C(C)(C)CC[C@@H]2O	–
8.79	10.9	37.5	C=C1C(=O)[C@]23[C@H](OC(=O)Cc4cc(OC)c(OC)c(OC)c4)[C@H]1CC[C@H]2[C@@]12CO[C@]3(O)[C@@H](O)[C@@H]1C(C)(C)CC[C@@H]2O	–
12.3	13	10.5	C=C1C(=O)[C@]23[C@H](O)[C@H]1CC[C@H]2[C@@]12CO[C@]3(O)[C@@H](OC(C)=O)[C@@H]1C(C)(C)CC[C@@H]2OC(C)=O	–
5.66	5.01	16.7	C=C1C(=O)[C@]23[C@H](OC(=O)c4ccc(CCl)cc4)[C@H]1CC[C@H]2[C@@]12CO[C@]3(O)[C@@H](O)[C@@H]1C(C)(C)CC[C@@H]2O	–
6.54	10.5	20.9	C=C1C(=O)[C@]23[C@H](OC(=O)c4ccc(F)c(NC(=O)c5ccc(OC(F)(F)F)cc5)c4)[C@H]1CC[C@H]2[C@@]12CO[C@]3(O)[C@@H](O)[C@@H]1C(C)(C)CC[C@@H]2O	–
1.98	5.77	24.9	C=C1C(=O)[C@]23[C@H](OC(=O)/C=C/c4ccc(OC)c(OC)c4)[C@H]1CC[C@H]2[C@@]12CO[C@]3(O)[C@@H](O)[C@@H]1C(C)(C)CC[C@@H]2O	inhibition (HepG2 [2]): Active; IC50 (L02): 1.85 µM; Ratio IC50 [3]: 1.8; IC50 (PLC-PRF-5 [5]): 1.03 µM
16	17.5	14	C=C1C(=O)[C@]23[C@H](OC(=O)c4ccc(OCc5ccccc5)cc4F)[C@H]1CC[C@H]2[C@@]12CO[C@]3(O)[C@@H](O)[C@@H]1C(C)(C)CC[C@@H]2O	–
5.4	13.9	10.5	C=C1C(=O)[C@@]23C(=O)[C@@H](OC(C)=O)[C@@H]4C(C)(C)CC[C@H](OC(C)=O)[C@@]4(COC(C)=O)[C@@H]2CC[C@@H]1[C@H]3OC(C)=O	–
> 100	–	–	COc1ccc(/C=C/C(=O)O)cc1 [4-METHOXYCINNAMIC ACID]	IC50 (PLC-PRF-5 [5]): > 100 µM; IC50 (PLC-PRF-5 [7]): 6.55 µM; IC50 (HepG2 [8]): 8.56 µM
5.98	5.98	8.8	C=C1C(=O)[C@]23[C@H](OC(=O)/C=C/c4cc(OC)c(OC)c(OC)c4)[C@H]1CC[C@H]2[C@@]12CO[C@]3(O)[C@@H](O)[C@@H]1C(C)(C)CC[C@@H]2O	–
0.18	1.53	0.39	CC(=O)O[C@H]1C(=O)[C@@]2(C)[C@H]([C@H](OC(=O)c3ccccc3)[C@]3(O)C[C@H](OC(=O)[C@H](O)[C@@H](NC(=O)c4ccccc4)c4ccccc4)C(C)=C1C3(C)C)[C@]1(OC(C)=O)CO[C@@H]1C[C@@H]2O [PACLITAXEL]	–
32.3	> 100	> 100	C=C1C(=O)[C@]23[C@H](OC(=O)CCCCC4CCSS4)[C@H]1CC[C@H]2[C@@]12CO[C@]3(O)[C@@H](O)[C@@H]1C(C)(C)CC[C@@H]2O (some centres not stated)	–
0.98	–	–	C=C1C(=O)[C@]23[C@H](OC(=O)[C@H](CC(C)C)NC(=O)OC(C)(C)C)[C@H]1CC[C@H]2[C@@]12CO[C@]3(O)[C@@H](O)[C@@H]1C(C)(C)CC[C@@H]2O	inhibition (HepG2 [2]): Active; IC50 (L02): 6.3 µM; Ratio IC50 [3]: 2.4; IC50 (PLC-PRF-5 [5]): 2.67 µM
